From ChEMBL document CHEMBL1155075, “Inhibition of the signal transducer and activator of transcription-3 (STAT3) signaling pathway by 4-oxo-1-phenyl-1,4-dihydroquinoline-3-carboxylic acid esters” (J Med Chem, 2008)
Calls of active or inactive are those of the source.

How the values were obtained:
A2780 = assay: Induction of apoptosis in human A2780 cells assessed as caspase activation after 4 days by Apo-ONE Homogeneous caspase 3/7 assay; format: functional, cell-based
U-266 [1] = assay: Induction of apoptosis in human U266 cells assessed as caspase activation after 4 days by Apo-ONE Homogeneous caspase 3/7 assay; format: functional, cell-based
Outline: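 Homogeneous caspase 3/7 (Apo-ONE) luminescent/fluorescent signal used as apoptosis read-out in cells under compound treatment. U266 cultured in RPMI1640 with 10% heat-inactivated FBS and Pen-Strep.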

U-266 [2] = assay: Inhibition of cyclin D1 transcription in human U266 cells at 100 uM after 6 hrs by microarray analysis; format: functional, cell-based
Outline: (§1)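 U266 cells were seeded at 1 × 10⁶ cells/mL and treated 6 h in triplicate. RNA was purified, and 2-5 µg total RNA was converted to biotin-labelled cRNA by oligo-T7 reverse transcription and in vitro transcription with biotin-UTP/CTP. mRNA levels were then measured by microarray.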

U-266 [3] = assay: Inhibition of Bcl2-like 1 transcription in human U266 cells at 100 uM after 6 hrs by microarray analysis; format: functional, cell-based; outline: as §1
U-266 [4] = assay: Inhibition of MCL1 transcription in human U266 cells at 100 uM after 6 hrs by microarray analysis; format: functional, cell-based; outline: as §1
[5] = molecular target: Tyrosine-protein kinase JAK1 (Homo sapiens) (UniProt P23458); assay: Inhibition of JAK1 at 10 uM
Outline: (§2)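 In vitro JAK1, JAK2 and JAK3 enzyme kinase assay, each tested at 1 and 10 µM compound.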

[6] = molecular target: Tyrosine-protein kinase JAK2 (Homo sapiens) (UniProt O60674); assay: Inhibition of JAK2 at 1 uM; outline: as §2
U-266 [7] = assay: Inhibition of Bcl2-like 1 transcription in human U266 cells at 0.5 uM after 6 hrs by microarray analysis; format: functional, cell-based; outline: as §1
[8] = molecular target: Signal transducer and activator of transcription 3 (Homo sapiens) (UniProt P40763); assay: Inhibition of STAT3 Y705 phosphorylation in human HeLa cells by Western blot analysis; format: cell-based
[9] = molecular target: RAC-alpha serine/threonine-protein kinase (Homo sapiens) (UniProt P31749); assay: Inhibition of AKT-mTOR pathway in human U266 cells assessed as p70S6 kinase T389 phosphorylation by Western blot; format: cell-based; conditions: U-266
Outline: (§3)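 Steady-state phosphorylation: exponentially growing U266 cells (1 × 10⁶ cells at 2 × 10⁵ cells/mL, RPMI1640 + 10% FBS) were treated with compound for 1 h. Cells were lysed in PhosphoSafe reagent with protease inhibitors. Western blot used primary antibodies (1:1000, 2 h) and fluorescent secondaries (1 h) at room temperature. A representative blot from several repeats is shown.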

[10] = molecular target: T1, Tyrosine-protein kinase JAK3 (Homo sapiens) (UniProt P52333); assay: Inhibition of JAK3 at 10 uM; outline: as §2
T1 sequence (whole entry): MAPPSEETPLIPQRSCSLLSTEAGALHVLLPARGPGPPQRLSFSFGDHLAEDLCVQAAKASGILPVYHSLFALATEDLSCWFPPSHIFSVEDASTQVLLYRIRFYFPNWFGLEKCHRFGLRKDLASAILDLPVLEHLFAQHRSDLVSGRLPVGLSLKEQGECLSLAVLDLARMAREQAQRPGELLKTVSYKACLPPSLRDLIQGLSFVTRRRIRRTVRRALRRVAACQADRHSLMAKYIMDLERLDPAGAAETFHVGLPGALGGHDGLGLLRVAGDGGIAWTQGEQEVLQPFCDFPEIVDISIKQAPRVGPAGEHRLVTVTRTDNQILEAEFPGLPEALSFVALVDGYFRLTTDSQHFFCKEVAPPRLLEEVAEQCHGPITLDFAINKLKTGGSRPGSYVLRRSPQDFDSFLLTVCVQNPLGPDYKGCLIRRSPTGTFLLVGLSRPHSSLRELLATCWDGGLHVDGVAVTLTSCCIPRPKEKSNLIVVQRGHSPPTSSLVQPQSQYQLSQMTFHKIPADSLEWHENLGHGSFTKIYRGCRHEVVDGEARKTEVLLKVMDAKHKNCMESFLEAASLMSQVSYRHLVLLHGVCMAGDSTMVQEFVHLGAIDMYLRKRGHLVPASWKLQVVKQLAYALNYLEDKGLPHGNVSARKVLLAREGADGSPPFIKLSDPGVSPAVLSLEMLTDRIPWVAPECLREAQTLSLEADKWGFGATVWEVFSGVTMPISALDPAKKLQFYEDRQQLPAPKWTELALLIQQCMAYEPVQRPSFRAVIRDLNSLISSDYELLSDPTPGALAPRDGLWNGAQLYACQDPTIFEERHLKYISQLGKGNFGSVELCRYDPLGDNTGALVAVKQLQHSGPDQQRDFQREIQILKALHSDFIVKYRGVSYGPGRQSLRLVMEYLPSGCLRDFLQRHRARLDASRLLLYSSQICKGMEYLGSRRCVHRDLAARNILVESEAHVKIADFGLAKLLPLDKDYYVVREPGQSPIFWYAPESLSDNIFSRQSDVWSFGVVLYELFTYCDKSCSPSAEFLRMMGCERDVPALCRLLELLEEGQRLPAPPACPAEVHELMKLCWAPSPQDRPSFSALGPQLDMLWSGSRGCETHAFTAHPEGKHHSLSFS

U-266 [11] = assay: Inhibition of MCL1 transcription in human U266 cells at 0.5 uM after 6 hrs by microarray analysis; format: functional, cell-based; outline: as §1
[12] = molecular target: Tyrosine-protein kinase JAK2 (Homo sapiens) (UniProt O60674); assay: Inhibition of IFN-alpha-induced JAK2 Y1007/1008 phosphorylation in serum starved human U266 cells by Western blot analysis; format: cell-based; conditions: U-266
Outline: (§4)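 U266 cells in RPMI1640 + 10% heat-inactivated FBS were serum-starved 2 h, treated with compound 1 h, then stimulated with human IFN-alpha 20000 units/mL for 20 min. Cells were lysed in PhosphoSafe extraction reagent with protease inhibitors and analysed by Western blot with phospho-specific antibodies. JAK antibodies were used at 1:500 with milk blocking, others at 1:1000. Fluorescent secondaries were used.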

[13] = molecular target: Non-receptor tyrosine-protein kinase TYK2 (Homo sapiens) (UniProt P29597); assay: Inhibition of IFN-alpha-induced Tyk2 Y1054/1055 phosphorylation in serum starved human U266 cells by Western blot analysis; format: cell-based; conditions: U-266; outline: as §4
[14] = molecular target: Signal transducer and activator of transcription 3 (Homo sapiens) (UniProt P40763); assay: Inhibition of IL6-induced STAT3 Y705 phosphorylation in serum starved human U266 cells by Western blot analysis; format: cell-based; conditions: U-266
[15] = molecular target: Signal transducer and activator of transcription 3 (Homo sapiens) (UniProt P40763); assay: Inhibition of STAT3 S727 phosphorylation in human U266 cells; format: cell-based; conditions: U-266; outline: as §3
U-266 [16] = assay: Inhibition of cyclin D1 transcription in human U266 cells at 0.5 uM after 6 hrs by microarray analysis; format: functional, cell-based; outline: as §1
[17] = molecular target: Tyrosine-protein kinase JAK1 (Homo sapiens) (UniProt P23458); assay: Inhibition of IFN-alpha-induced JAK1 Y1022/1023 phosphorylation in serum starved human U266 cells by Western blot analysis; format: cell-based; conditions: U-266; outline: as §4
[18] = molecular target: RAC-alpha serine/threonine-protein kinase (Homo sapiens) (UniProt P31749); assay: Inhibition of AKT-mTOR pathway in human U266 cells assessed as S6-S240/244 phosphorylation by Western blot; format: cell-based; conditions: U-266; outline: as §3
[19] = molecular target: Signal transducer and activator of transcription 3 (Homo sapiens) (UniProt P40763); assay: Inhibition of STAT3 Y705 phosphorylation in human DU145 cells by Western blot analysis; format: cell-based; conditions: DU-145
[20] = molecular target: T1, Tyrosine-protein kinase JAK3 (Homo sapiens); assay: Inhibition of JAK3 at 1 uM; outline: as §2
[21] = molecular target: Signal transducer and activator of transcription 3 (Homo sapiens) (UniProt P40763); assay: Inhibition of IFN-alpha-induced STAT3 Y705 phosphorylation in serum starved human HeLa cells by Western blot analysis; format: cell-based
Outline: (§5)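 HeLa or DU145 cells in DMEM + 10% heat-inactivated FBS, ~80% confluent, were serum-starved overnight and treated with compound for 1 h. IFN-alpha 20000 units/mL was then added for 20 min. Cells were collected in 1.1X LDS sample buffer, sonicated, and analysed by Western blot for phospho-STAT3 Y705 with fluorescent secondary detection.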

A-431 = assay: Inhibition of EGF-stimulated MAPK activation in human A431 cells; format: cell-based
[22] = molecular target: Tyrosine-protein kinase JAK2 (Homo sapiens) (UniProt O60674); assay: Inhibition of JAK2 at 10 uM; outline: as §2
[23] = molecular target: Signal transducer and activator of transcription 3 (Homo sapiens) (UniProt P40763); assay: Inhibition of IFN-alpha-induced STAT3 Y705 phosphorylation in serum starved human U266 cells by Western blot analysis; format: cell-based; conditions: U-266; outline: as §4
[24] = molecular target: Tyrosine-protein kinase JAK1 (Homo sapiens) (UniProt P23458); assay: Inhibition of JAK1 at 1 uM; outline: as §2
[25] = molecular target: Signal transducer and activator of transcription 3 (Homo sapiens) (UniProt P40763); assay: Inhibition of IFN-alpha-induced STAT3 Y705 phosphorylation in serum starved human DU145 cells by Western blot analysis; format: cell-based; conditions: DU-145; outline: as §5
[26] = molecular target: T2, Signal transducer and activator of transcription 5A (Homo sapiens) (UniProt P42229); assay: Inhibition of BCR-ABL-activated STAT5 Y694/699 phosphorylation in human K562 cells; format: cell-based
T2 sequence (whole entry): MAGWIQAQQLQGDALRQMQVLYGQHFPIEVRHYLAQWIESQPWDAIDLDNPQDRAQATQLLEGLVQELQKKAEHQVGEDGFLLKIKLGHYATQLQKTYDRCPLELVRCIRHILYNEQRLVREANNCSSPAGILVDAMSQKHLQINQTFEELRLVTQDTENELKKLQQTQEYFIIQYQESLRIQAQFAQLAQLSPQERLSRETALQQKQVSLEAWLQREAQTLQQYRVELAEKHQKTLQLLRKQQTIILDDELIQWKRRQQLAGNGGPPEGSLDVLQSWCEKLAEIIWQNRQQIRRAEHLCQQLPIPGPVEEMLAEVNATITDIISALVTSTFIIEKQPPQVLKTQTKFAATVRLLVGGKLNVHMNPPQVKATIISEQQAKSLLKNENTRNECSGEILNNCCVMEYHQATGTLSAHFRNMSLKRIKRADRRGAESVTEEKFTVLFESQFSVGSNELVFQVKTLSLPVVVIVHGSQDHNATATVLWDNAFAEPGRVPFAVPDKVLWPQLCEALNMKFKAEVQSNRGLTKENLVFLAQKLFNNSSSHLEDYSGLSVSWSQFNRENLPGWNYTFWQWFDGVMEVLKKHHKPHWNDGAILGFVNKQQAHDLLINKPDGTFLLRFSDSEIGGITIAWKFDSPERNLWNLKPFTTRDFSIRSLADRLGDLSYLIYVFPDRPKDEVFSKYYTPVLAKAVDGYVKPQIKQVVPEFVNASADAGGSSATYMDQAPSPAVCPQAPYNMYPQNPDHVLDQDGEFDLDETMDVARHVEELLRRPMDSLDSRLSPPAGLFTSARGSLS
Outline: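 K562 cells (1 × 10⁶ cells at 1 × 10⁶ cells/mL, RPMI1640 + 10% FBS) were treated with compound for 1 h. Lysates in PhosphoSafe reagent were analysed by Western blot with anti-phospho-STAT5 Tyr694/Tyr699 (1:1000) and fluorescent secondary detection.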

[27] = Inhibition of MAPK pathway in human U266 cells assessed as p44/42 MAPK T202/204 phosphorylation by Western blot; format: cell-based; conditions: U-266; outline: as §3

Measured: Activity

Tyrosine-protein kinase JAK2 (Homo sapiens), sequence (O60674 whole entry): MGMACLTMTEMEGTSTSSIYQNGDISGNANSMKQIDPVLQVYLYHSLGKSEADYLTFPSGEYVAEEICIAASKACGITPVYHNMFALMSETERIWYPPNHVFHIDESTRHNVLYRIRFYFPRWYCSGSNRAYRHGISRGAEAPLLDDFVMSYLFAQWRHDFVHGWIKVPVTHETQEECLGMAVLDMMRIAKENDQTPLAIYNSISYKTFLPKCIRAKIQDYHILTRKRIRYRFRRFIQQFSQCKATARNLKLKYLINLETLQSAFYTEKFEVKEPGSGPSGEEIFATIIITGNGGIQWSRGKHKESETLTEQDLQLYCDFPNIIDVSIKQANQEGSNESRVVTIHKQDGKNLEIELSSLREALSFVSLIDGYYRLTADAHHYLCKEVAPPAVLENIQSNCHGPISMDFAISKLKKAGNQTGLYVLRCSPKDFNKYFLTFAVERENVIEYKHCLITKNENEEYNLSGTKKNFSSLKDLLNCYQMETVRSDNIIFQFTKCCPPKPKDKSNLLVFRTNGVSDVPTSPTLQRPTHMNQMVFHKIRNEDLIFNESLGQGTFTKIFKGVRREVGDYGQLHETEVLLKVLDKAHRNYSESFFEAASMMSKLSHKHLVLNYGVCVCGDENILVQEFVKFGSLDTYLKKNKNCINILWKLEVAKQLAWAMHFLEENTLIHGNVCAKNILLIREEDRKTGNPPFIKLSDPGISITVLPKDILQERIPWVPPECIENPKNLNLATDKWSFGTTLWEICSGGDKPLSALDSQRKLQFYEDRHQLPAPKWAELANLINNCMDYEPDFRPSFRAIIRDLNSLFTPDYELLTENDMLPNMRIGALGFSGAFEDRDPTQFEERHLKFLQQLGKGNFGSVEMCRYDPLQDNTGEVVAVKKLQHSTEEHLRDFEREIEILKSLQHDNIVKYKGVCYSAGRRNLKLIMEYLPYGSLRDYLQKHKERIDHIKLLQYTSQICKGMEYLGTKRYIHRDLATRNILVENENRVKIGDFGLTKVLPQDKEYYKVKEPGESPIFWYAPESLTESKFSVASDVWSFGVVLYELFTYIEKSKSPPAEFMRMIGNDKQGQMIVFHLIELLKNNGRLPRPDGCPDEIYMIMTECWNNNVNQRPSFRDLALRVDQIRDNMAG
Signal transducer and activator of transcription 3 (Homo sapiens), sequence (P40763 whole entry): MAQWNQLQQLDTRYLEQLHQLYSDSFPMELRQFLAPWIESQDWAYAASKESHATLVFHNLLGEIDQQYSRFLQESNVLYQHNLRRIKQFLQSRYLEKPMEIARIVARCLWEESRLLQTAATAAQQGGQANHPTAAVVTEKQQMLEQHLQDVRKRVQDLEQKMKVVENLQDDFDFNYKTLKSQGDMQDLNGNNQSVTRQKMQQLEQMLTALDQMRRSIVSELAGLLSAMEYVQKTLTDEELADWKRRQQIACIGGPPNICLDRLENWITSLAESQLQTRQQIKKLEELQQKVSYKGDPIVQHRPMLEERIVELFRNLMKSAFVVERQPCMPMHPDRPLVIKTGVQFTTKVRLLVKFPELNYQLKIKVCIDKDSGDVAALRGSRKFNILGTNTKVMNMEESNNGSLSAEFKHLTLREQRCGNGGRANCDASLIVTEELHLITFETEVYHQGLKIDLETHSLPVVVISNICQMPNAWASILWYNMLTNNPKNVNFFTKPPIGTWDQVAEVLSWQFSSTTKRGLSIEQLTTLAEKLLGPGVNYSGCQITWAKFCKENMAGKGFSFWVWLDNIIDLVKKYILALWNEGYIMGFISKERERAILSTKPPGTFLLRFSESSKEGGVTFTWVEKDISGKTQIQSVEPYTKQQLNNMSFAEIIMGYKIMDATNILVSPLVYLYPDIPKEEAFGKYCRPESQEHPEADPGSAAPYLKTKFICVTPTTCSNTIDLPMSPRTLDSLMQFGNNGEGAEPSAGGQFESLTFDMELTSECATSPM
Tyrosine-protein kinase JAK1 (Homo sapiens), sequence (P23458 whole entry): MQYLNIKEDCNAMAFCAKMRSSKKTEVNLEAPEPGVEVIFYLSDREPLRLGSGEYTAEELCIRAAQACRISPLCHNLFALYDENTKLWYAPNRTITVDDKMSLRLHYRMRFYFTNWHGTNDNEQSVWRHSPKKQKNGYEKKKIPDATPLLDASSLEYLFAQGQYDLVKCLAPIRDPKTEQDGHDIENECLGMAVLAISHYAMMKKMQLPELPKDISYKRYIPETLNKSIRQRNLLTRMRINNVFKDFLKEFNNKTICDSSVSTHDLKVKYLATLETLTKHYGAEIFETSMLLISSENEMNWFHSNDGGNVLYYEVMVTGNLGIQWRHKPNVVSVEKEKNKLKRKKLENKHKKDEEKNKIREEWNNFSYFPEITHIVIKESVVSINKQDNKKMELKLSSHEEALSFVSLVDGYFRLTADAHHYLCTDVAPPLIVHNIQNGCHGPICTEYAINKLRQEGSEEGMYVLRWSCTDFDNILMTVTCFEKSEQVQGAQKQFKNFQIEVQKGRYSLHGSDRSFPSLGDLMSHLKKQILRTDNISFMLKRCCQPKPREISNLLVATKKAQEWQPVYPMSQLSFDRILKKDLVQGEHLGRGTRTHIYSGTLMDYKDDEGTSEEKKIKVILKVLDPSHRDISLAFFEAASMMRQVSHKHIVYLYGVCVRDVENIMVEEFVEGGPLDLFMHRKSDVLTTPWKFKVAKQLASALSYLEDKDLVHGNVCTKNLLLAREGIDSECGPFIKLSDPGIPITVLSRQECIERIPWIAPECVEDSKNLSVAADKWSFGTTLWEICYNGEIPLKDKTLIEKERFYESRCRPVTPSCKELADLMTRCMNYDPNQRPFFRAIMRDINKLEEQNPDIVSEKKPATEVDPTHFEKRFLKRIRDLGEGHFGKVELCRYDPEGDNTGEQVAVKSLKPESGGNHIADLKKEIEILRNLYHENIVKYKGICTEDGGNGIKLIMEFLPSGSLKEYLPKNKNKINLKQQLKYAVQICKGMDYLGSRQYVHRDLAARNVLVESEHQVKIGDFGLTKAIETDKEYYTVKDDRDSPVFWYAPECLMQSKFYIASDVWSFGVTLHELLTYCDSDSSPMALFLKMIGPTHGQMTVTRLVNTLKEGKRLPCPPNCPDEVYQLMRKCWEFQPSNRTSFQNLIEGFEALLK
RAC-alpha serine/threonine-protein kinase (Homo sapiens), sequence (P31749 whole entry): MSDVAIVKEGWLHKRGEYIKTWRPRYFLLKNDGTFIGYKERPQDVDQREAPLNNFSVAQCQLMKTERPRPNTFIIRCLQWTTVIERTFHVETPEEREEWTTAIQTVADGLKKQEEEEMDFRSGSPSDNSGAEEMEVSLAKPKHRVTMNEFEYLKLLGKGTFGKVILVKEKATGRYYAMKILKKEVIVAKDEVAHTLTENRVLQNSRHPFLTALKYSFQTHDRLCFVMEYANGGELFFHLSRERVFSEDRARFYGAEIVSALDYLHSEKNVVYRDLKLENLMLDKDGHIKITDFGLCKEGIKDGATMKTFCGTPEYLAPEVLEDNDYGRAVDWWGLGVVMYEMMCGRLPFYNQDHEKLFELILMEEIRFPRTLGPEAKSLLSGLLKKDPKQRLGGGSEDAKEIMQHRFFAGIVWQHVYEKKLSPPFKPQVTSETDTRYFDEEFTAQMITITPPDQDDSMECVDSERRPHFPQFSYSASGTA
Non-receptor tyrosine-protein kinase TYK2 (Homo sapiens), sequence (P29597 whole entry): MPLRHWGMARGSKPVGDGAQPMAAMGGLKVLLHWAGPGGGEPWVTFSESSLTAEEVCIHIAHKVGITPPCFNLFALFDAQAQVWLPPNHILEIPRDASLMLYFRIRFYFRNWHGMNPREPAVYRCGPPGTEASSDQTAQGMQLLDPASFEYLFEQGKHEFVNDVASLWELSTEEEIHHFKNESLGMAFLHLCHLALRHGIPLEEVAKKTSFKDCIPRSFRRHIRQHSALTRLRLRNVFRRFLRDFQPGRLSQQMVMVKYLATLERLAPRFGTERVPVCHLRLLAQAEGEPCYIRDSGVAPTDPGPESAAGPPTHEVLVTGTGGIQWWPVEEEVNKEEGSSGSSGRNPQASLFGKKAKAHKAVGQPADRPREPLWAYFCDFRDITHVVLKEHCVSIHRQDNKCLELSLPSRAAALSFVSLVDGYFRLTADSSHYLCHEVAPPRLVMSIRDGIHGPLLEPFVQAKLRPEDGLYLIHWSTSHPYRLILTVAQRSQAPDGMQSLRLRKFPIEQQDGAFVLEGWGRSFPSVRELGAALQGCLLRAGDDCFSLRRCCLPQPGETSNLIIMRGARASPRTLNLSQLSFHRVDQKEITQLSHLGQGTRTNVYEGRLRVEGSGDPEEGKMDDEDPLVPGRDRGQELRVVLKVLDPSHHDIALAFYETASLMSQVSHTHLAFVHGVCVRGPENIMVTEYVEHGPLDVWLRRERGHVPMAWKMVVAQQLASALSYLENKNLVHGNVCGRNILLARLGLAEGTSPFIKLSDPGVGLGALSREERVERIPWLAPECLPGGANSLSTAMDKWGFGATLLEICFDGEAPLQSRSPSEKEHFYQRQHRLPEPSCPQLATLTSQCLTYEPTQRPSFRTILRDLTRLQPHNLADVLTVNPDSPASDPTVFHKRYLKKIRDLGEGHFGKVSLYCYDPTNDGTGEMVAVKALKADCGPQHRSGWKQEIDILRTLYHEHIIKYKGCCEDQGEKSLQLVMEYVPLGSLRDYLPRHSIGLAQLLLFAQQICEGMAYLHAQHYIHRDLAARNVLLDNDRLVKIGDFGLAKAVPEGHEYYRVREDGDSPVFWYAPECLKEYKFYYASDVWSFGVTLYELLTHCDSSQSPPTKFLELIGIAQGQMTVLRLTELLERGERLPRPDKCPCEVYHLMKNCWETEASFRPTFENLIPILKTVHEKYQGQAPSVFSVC

CCOC(=O)c1cn(-c2c(F)c(F)c(F)c(F)c2F)c2c(F)c(F)c(F)c(F)c2c1=O
inactive: A2780
active: U-266 [1]

N#C/C(=C\c1ccc(O)c(O)c1)C(=O)NCc1ccccc1
active: U-266 [2] | U-266 [3] | U-266 [4]

CCOC(=O)c1cn(-c2c(F)c(F)c(C#N)c(F)c2F)c2c(F)c(F)c(F)cc2c1=O
inactive: [5] | [6] | [9] | [10] | [15] | [18] | [20] | A-431 | [22] | [24] | [26] | [27]
not listed: A2780 | U-266 [2] | U-266 [3] | U-266 [4]
active: all other assays above
